The nature of the data set: Toxicity liver stage against HepG2, at 10uM. The class given is cell-based. Also on record: test concentration 10 uM, cell line HepG2-A16-CD81EGFP. To be noted: human, HepG2-A16-CD81EGFP cells; read-out: INHIBITION
Summed up:
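Uninfected HepG2-A16-CD81EGFP cells, 3 × 10^3 per well, 1536-well, plated on prespotted compound at 10 μM final, parasite-free screening media added to match infected plates; puromycin 10 μM positive, DMSO 0.5% negative; run in parallel with 48 h PbLuc assay at 37 °C, 5% CO2; viability by CellTiter-Glo luminescence, normalized to controls.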
In the case of `COc1cccc(S(=O)(=O)CCN2CCCCC2)c1`, the cytotoxicity at 10 µM amounted to 2.37%.
With `O=C(Nc1c(F)cccc1F)N1CC(c2nc(C3CC3)no2)C1` the figure was -1.65%; with `Cc1cc(C(=O)N2CCc3nc(N4CCOCC4)nc(C)c3C2)c(C)o1`, -110%; with `Cc1ccc(-c2nnn(CCN3C(=O)CCC3=O)n2)cc1`, 1.33%.
For `CN(C)c1ccc(C(=O)N2CCCN(Cc3cscn3)CC2)nn1` the value was -9.39%; for `Cc1cccc2c1N(C)C(=O)C21CC(=O)Nc2c1cnn2C(C)(C)C` (stereo unspecified), -1.65%.
`CCOC(C)c1nc(Cn2cc(C(=O)NC)ccc2=O)cs1` (stereo unspecified): the cytotoxicity at 10 µM is -0.315%.
Turning to `O=C(Nc1nncs1)C1CSCN1C(=O)C1CCCC1` (stereo unspecified), the cytotoxicity at 10 µM was found to be 11.3%.
In the case of `CCS(=O)(=O)NC[C@]12COC[C@H]1CN(Cc1cccc(OC)c1)C2`, the cytotoxicity at 10 µM is -6.23%.
For `Cc1cccc(N2CC[C@@H]3[C@@H](CO[C@H]3CNS(C)(=O)=O)C2)n1` the value was 3.62%; for `CCOc1ccc(CNC(C)c2ccc3[nH]c(=O)[nH]c3c2)cc1` (stereo unspecified), -7.79%.
With `COc1ccc(OC)c(CNCc2c(C)nc3sc(C)cn23)c1` the figure was 7.06%; with `CCc1nc(C2CCCN2Cc2nc(C3CC3)no2)no1` (stereo unspecified), -21.4%; with `COc1ccc(C(=O)N2CCCC2c2cnn(C)c2)cn1` (stereo unspecified), -3.63%.
Turning to `O=C(Cc1ccccc1F)N1CCN(Cc2noc(C3CC3)n2)CC1`, the cytotoxicity at 10 µM is -2.21%.
With `CN1CCN2C[C@@H](NC(=O)c3nc4ccccc4[nH]3)C[C@H]2C1` the figure was -0.159%.
With `O=C(Cc1cccs1)N1CC[C@H]2[C@@H]1CCC(=O)N2c1cccnc1` the figure was 3.94%.
For `c1ccc(C2(NCC3CNc4ccnn4C3)CCC2)cc1` (stereo unspecified) the value was -5.34%.
With `CCCn1nccc1C(=O)Nc1ncc(C)s1`, the cytotoxicity at 10 µM worked out at 8.05%.
With `O=C(CN1CC(c2nc(-c3ccco3)no2)C1)NCC1CCCO1` (stereo unspecified) the figure was 2.21%; with `O=C1Nc2ccccc2C1C1CCN(C(=O)C2CC2)CC1` (stereo unspecified), -1.24%; with `Cc1ccc(C(=O)NCC2(O)CCOCC2)cc1F`, 6.79%.
With `OCCNc1nc(NCc2cccnc2)nc2nccnc12` the figure was -3.55%.
Regarding `CC(C)(C)Nc1c(C2CCN(C(=O)C3CC3)CC2)nc2ccccn12`, the cytotoxicity at 10 µM is 4.58%.
With `O=C(NCC1CC1)N1CCN(Cc2ccc3c(c2)OCCO3)CC1` the figure was -4.3%.
For `CO[C@H]1CN(C(=O)c2cccc(C)n2)CC[C@@]12CCCO2` the value was -6.6%; for `O=C(OCC1CCCN1)c1cccc(NC(=O)c2ccco2)c1` (stereo unspecified), -6.66%; for `c1cnn(CC2CCCN2c2ncnc3sccc23)c1` (stereo unspecified), 38.1%.
With `Cc1cc(CC(C)Nc2nc(C3CCCC3)nc3c2cnn3C)[nH]n1` (stereo unspecified) the figure was -6.12%; with `CSc1ccccc1C(=O)N1C[C@@H]2CC[C@H]1CN(C(=O)N(C)C)C2`, -3.99%.
Take `Cc1cc(CN2CCN(C(=O)NC(C)Cn3cccn3)CC2)no1` (stereo unspecified): the cytotoxicity at 10 µM is -7.45%.
With `Cc1cnccc1N1CCCN(C(=O)CCCn2ccnc2C)CC1` the figure was -5.39%.
`COc1ccc(-c2ccccc2CCN)c(OC)c1OC`: the cytotoxicity at 10 µM is 2.79%.
With `c1ccc(CO[C@@H]2CN(Cc3ccoc3)[C@@H]3COC[C@@H]32)nc1` the figure was -105%.
For `CN1CCOC(CNC(=O)CCCOCCc2ccccc2)C1` (stereo unspecified) the value was -3.56%; for `NC(=O)C1CN(C(=O)Nc2ccccc2SC(F)(F)F)CCO1` (stereo unspecified), -8.3%.
With `CN1CCC(N(Cc2ccccc2)C(=O)c2ccn3cncc3c2)CC1` the figure was 5.68%.
With `CC(C)c1ncc(Cl)c(C(=O)N2CCN3CCCCC3C2)n1` (stereo unspecified), the cytotoxicity at 10 µM was determined as 4.77%.
For `O=C(c1ccc2c(c1)OCO2)N1CCCC(n2ccnc2)C1` (stereo unspecified) the value was -7.6%.
For `O=C(Cc1cccnc1)NCCSc1ccccc1F` the value was -6.45%; for `Cc1oc(-c2ccsc2)nc1CN1CC[C@@H]2CCCC[C@H]2C1`, 7.16%.
For `CN(Cc1noc(C(C)(C)C)n1)C1CCCN(c2cccnn2)C1` (stereo unspecified), the cytotoxicity at 10 µM is -7.96%.
For `CCCc1nncn1-c1cc(OC)ccc1OC`, the cytotoxicity at 10 µM is 7.93%.
For `Cc1cc2nc(C(C)C)cc(NC(C)c3nncn3C3CCCC3)n2n1` (stereo unspecified) the value was 8.91%.
As for `O=C1N(c2ccsc2)CCC12CCCN(c1ccccn1)C2` (stereo unspecified), the cytotoxicity at 10 µM was -103%.
For `O=C(NCCNCC1CNc2ccnn2C1)c1ccc(F)cc1` (stereo unspecified) the value was -8.75%; for `CCCc1nc(C)cc(N2CCC3(CCC(=O)N(CC4CC4)C3)CC2)n1`, 14.9%; for `N#Cc1cccc(C(=O)NC2CCc3c(ccc(=O)n3CC3CC3)C2)c1` (stereo unspecified), 0.908%.
Regarding `Cc1cnn(CC2CCCN2C(=O)c2cn(C)c3ccccc23)c1` (stereo unspecified), the cytotoxicity at 10 µM is -2.12%.
With `Cc1ccc(C(=O)N2CCN(c3ncnc4nc(N)ccc34)CC2)cc1` the figure was 8.88%.
For `Fc1ccc(OCCNCCn2cccn2)cc1` the value was -4.17%; for `CS(=O)(=O)N1CCCC12CCCN(C(=O)c1ccc[nH]1)C2` (stereo unspecified), -145%.
For `CS(=O)(=O)NC[C@]12COC[C@H]1CN(C(=O)Cc1ccccc1F)C2` the value was -2.57%; for `Cc1cc(N2CCC(N(C)C(=O)c3ccccc3)CC2)nc(C)n1`, -4.69%; for `CC(=O)Nc1cccc(C(=O)N2CCc3c(nc(N(C)C)[nH]c3=O)C2)c1`, 5.9%.
For the compound `Cc1cc(S(=O)(=O)NC(=O)CCc2cncc(F)c2)c(C)s1`, the cytotoxicity at 10 µM was -1.99%.
Take `Cc1cc(C)cc(OCCN(C)C(=O)NC(C)c2nncn2C)c1` (stereo unspecified): the cytotoxicity at 10 µM was -19.1%.
With `CN(C)C(=O)CCC[S+]([O-])Cc1cc(Cl)ccc1Cl` (stereo unspecified) the figure was 12.5%; with `CCN1CCC(c2nc3ccc(NC4CCC4)cn3n2)CC1`, -121%; with `Cc1noc(CCCC(=O)N2CCNC(=O)C2)n1`, -4.62%.
For `CCc1ncnc2c1CCN(C(=O)c1ccccn1)CC2` the value was 2.43%; for `CC(C)c1nnc(N2C[C@@H](CN(C)CCO)[C@@H](CO)C2)s1`, -2.48%.
With `CCc1cc(CN(C)C(=O)c2nnc(CN(C)C)o2)on1`, the cytotoxicity at 10 µM was 1.77%.
With `O=C(c1nn(-c2ccccc2F)cc1O)N1CCCCC1` the figure was 3.36%; with `CN(C)S(=O)(=O)c1ccc(-c2nc(C#N)c(NC3CC3)o2)o1`, -18.4%; with `CNC(=O)c1nc2c(s1)CCN(C(=O)c1ccc(OC)cc1)CC2`, 0.428%.
For `CC(=O)NCC(=O)NC1CCc2c(ccc(=O)n2CC2CC2)C1` (stereo unspecified) the value was 7.89%; for `C[C@H]1C[C@H]2CN(C(=O)c3cccc4c3OCCO4)CC[C@H]2O1`, -0.91%; for `COC1CCC(N(C)c2ccnc(N(C)C)n2)CC1` (stereo unspecified), -13.6%.
With `COCCN(Cc1ccccc1)C(=O)c1cnn(C)c1C` the figure was -144%; with `CC(=O)NCC1CCC2(CCN(c3ncc(C)cn3)CC2)O1` (stereo unspecified), -3.09%.
`COc1c(CNCc2cccc(CN3CCOCC3)c2)c(C)nn1C`: the cytotoxicity at 10 µM came out at 11.1%.
For `CN(CCc1ccccn1)C(=O)Nc1cc(C(F)(F)F)c[nH]c1=O` the value was 17.2%; for `CNS(=O)(=O)c1ccc(CNC(=O)C2CCCN(C)C2)cc1` (stereo unspecified), -10.5%; for `CCc1ncc(C(=O)N2CCCN(C3CCCC3)CC2)cn1`, -7.38%.
With `c1ccc2c(CC3CN(Cc4nccs4)CCO3)cccc2c1` (stereo unspecified) the figure was 1.31%.
In the case of `CCc1cnc(CNc2cccc3c2CCN(S(=O)(=O)CC)C3)o1`, the cytotoxicity at 10 µM is -52.5%.
For `Cn1cc(C(=O)N2CC[C@@H]3[C@@H]2CCN3Cc2ccccc2)cn1` the value was -69.8%; for `Cc1cc(F)ccc1-n1cc(O)c(C(N)=O)n1`, -9.55%.
With `COc1ccccc1C(CNC(=O)NCc1cc[nH]n1)N1CCCC1` (stereo unspecified) the figure was -0.634%.
For `CC(NC(=O)c1ccc(CS(C)(=O)=O)o1)c1ccc(F)c(F)c1` (stereo unspecified) the value was -5.85%.
In the case of `c1cn2c(n1)CN(C1CCOCC1)CC(CN1CCCC1)C2` (stereo unspecified), the cytotoxicity at 10 µM was -0.123%.
For `CC(C)(C)c1ncc(CNCC2CCCN2c2cccnn2)s1` (stereo unspecified) the value was -3.33%.
For `Cc1nc(CN(C)C2CCN(Cc3c(C)noc3C)C2)no1` (stereo unspecified) the value was 6.66%; for `COc1ccc(C[C@@H]2CC[C@H](CN(C)C3CCN(C)CC3)O2)cc1`, -7.25%.
With `COc1ccc(-c2ccnc3nc(N4CCCC4)[nH]c(=O)c23)cc1OC` the figure was 9.29%; with `Cc1cc(C)c(CNC(=O)NCc2nnc3n2CCCC3)c(=O)[nH]1`, -5.34%; with `COc1ccc(CN2CC[C@@H](O)[C@@H]2Cc2cnn(C)c2)cc1`, -68.3%.
Regarding `CC(C)N1CC[C@H](c2nc3ccc(C(F)(F)F)cc3[nH]2)C1`, the cytotoxicity at 10 µM is -2.07%.
With `Cc1nc2c(c(NC3CC3)n1)CCN(C(=O)CCO)CC2` the figure was -68.3%.
As to `CNc1ncccc1CN1CCN(c2cc(NC3CC3)nc(N)n2)CC1`, the cytotoxicity at 10 µM was -6.58%.
With `CCN(Cc1ccc2c(c1)OCO2)Cc1nc2c(cnn2C)c(=O)[nH]1`, the cytotoxicity at 10 µM is -21%.
Take `Cc1ccc(C(=O)NCc2ccc(N(C)C)cc2)cn1`: the cytotoxicity at 10 µM was -6.23%.
With `Cc1noc(C2CCN(C(=O)CCNc3ncccn3)CC2)n1`, the cytotoxicity at 10 µM was -6.38%.
With `CN(C)C(=O)N1CCC(C2C(=O)Nc3ccccc32)CC1` (stereo unspecified) the figure was 11.9%; with `Cc1noc([C@H]2C[C@@H]3CCN(CC4CCOCC4)C[C@H]3O2)n1`, -103%.

These data come from ChEMBL document CHEMBL4513216, “Probing the Open Global Health Chemical Diversity Library for Multistage-Active Starting Points for Next-Generation Antimalarials” (ACS Infect Dis, 2020).
